Legend:
PLC/PRF/5 = assay: Anti-proliferation assay; assay type: cell-based; details: Homo sapiens, PLC-PRF-5, 48 h, read-out: IC50 against proliferation, PLC/PRF/5
Outline: (§1)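 Cells thawed, grown in RPMI 1640 + 10% FBS at 37 °C, 5% CO2; used in log phase. Seeded 10 000–12000 cells/well, after 4 h test compound added at working concentrations 0.16/0.8/4/20/100 μmol L−1 in complete medium. MTT (5 mg mL−1) added for 4 h, formazan dissolved in DMSO, absorbance at 570 nm.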

HEL = assay: Anti-proliferation assay; assay type: cell-based; details: Homo sapiens, 48 h, read-out: IC50 against proliferation, HEL
Outline: as §1

MDA-MB-231 = assay: Anti-proliferation assay; assay type: cell-based; details: Homo sapiens, MDA-MB-231, 48 h, read-out: IC50 against proliferation, MDA-MB-231
Outline: as §1

HEPG2 = assay: Anti-proliferation assay; assay type: cell-based; details: Homo sapiens, HepG2, 48 h, read-out: IC50 against proliferation, HEPG2
Outline: as §1

K562 = assay: Anti-proliferation assay; assay type: cell-based; details: Homo sapiens, K562, 48 h, read-out: IC50 against proliferation, K562
Outline: as §1

HuH7 = assay: Anti-proliferation assay; assay type: cell-based; details: Homo sapiens, Huh-7, 48 h, read-out: IC50 against proliferation, HuH7
Outline: as §1

[1] = Stability in simulated gastric fluid; assay type: in vitro ADME; details: 2 μM, 37 °C, pH 1.20, up to 24 h
Outline: (§2)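 Test compound at 2 μM final in simulated gastric fluid (NaCl, pepsin, HCl; pH 1.20) or simulated intestinal fluid (KH2PO4, pancreatin; pH 6.8), shaken at 37 °C, 600 rpm. At 0, 1, 2, 6, 24 h quenched with cold acetonitrile containing tolbutamide/labetalol IS, centrifuged 4 °C; remaining compound by LC/MS/MS peak area ratio analyte/IS, C18 column.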

[2] = system: human umbilical vein endothelial cells (HUVECs); assay: HUVEC tubular structure formation assay; assay type: cell-based; details: 5 μM, 4 h on Matrigel
[3] = Stability in simulated intestinal fluid; assay type: in vitro ADME; details: 2 μM, 37 °C, pH 6.8, up to 24 h
Outline: as §2

rat thoracic aorta ring = assay: Rat aortic ring assay; details: 5 μM, 9 days
Outline: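 Thoracic aortas from 8–10 week-old male SD rats, cleaned of fibroadipose tissue, cut into 1 mm rings, embedded between Matrigel layers. Test compound in M199 added; cultured at 37 °C, 5% CO2 for 9 days with medium plus compound renewed every three days. Micro-vessels imaged by inverted microscope at 100×.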

[4] = Metabolic stability in mouse liver microsomes; assay type: in vitro ADME; details: for CLint(liver): NADPH; for Remaining (NCF = 60 min): no co-factor
Outline: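 CD-1 mouse liver microsomes in 100 mM potassium phosphate buffer, preincubated 10 min at 37 °C with NADPH (1 mM final) or without co-factor. Test compound spiked to 1 μM final; testosterone positive control. Sampled at 5, 15, 30, 45, 60 min, quenched in cold acetonitrile with tolbutamide/labetalol IS, LC-MS/MS. T1/2 and CLint from first-order kinetics.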

[5] = In vivo PK study in Sprague Dawley rats; details: male, rat, plasma
Outline: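 Male SD rats, 180–220 g, acclimatised one week, fasted 12 h. Single dose i.v. infusion (jugular vein cannula sampling) or oral; blood taken predose and to 24 h (i.v. from 0.083 h, oral from 0.25 h). Plasma by centrifugation, stored −20 °C, LC-MS/MS quantitation.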

APN from porcine kidney = biological target: T1, APN from porcine kidney (Sus scrofa, UniProt P15145); assay: APN inhibition assay; assay type: biochemical
T1 sequence (P15145 1-963): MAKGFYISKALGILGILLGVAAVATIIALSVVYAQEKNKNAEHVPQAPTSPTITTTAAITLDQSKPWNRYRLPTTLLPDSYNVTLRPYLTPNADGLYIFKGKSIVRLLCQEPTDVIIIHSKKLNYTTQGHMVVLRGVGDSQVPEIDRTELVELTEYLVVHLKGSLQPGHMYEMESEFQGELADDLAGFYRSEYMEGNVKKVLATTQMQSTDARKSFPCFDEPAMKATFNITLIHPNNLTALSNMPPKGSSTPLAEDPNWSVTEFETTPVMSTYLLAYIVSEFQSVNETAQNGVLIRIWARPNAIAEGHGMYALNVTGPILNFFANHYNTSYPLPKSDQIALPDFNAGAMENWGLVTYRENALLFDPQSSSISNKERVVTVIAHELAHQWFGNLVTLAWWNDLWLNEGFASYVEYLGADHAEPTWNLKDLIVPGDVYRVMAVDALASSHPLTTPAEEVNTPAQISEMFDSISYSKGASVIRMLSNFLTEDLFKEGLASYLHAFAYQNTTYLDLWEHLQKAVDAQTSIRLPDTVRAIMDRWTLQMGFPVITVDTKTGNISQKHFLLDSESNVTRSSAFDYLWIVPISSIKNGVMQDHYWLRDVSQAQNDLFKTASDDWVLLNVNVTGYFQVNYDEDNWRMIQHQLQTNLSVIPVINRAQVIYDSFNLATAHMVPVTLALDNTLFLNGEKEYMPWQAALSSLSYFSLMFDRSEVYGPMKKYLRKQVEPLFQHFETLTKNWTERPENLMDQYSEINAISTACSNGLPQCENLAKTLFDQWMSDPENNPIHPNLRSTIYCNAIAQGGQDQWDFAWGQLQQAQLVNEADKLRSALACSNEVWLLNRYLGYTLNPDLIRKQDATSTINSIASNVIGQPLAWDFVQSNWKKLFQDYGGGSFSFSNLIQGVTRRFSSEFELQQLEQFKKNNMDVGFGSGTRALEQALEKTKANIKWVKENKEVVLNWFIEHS

[6] = mouse liver microsomes, 1 μM, 60 min

CC(C)C[C@H](NC(=O)[C@@H](O)[C@H](N)Cc1ccccc1)C(=O)O [Bestatin, reference compound]
IC50 (PLC/PRF/5): > 100 µM | IC50 (HEL): > 100 µM | IC50 (MDA-MB-231): > 100 µM | IC50 (HEPG2): > 100 µM | IC50 (K562): > 100 µM | IC50 (HuH7): > 100 µM

CC(C)C[C@H](NC(=O)NCc1cn(-c2ccccc2C(=O)OCn2cc(F)c(=O)[nH]c2=O)nn1)C(=O)NO [Compound 3, (5-fluoro-2,4-dioxo-3,4-dihydropyrimidin-1(2H)-yl)methyl (S)-2-(4-((3-(1-(hydroxyamino)-4-methyl-1-oxopentan-2-yl)ureido)methyl)-1H-1,2,3-triazol-1-yl)benzoate]
Stability in simulated gastric fluid [1]: very stable | IC50 (PLC/PRF/5): > 100 µM | IC50 (HEL): 47.2 ± 19.3 µM | IC50 (MDA-MB-231): > 100 µM | IC50 (HEPG2): > 100 µM | Effect on HUVEC capillary tube formation [2]: could inhibit the capillary tube formation | IC50 (K562): 25.6 ± 12.3 µM | Stability in simulated intestinal fluid [3]: slowly cleaved | Effect on micro-vessel growth of rat aortic ring (rat thoracic aorta ring): could prevent the micro-vessel growth | half-life at 1 μM ([4]; CD-1, mouse, liver microsomes): 94.9 min | microsomal CLint at 1 μM ([4]; CD-1, mouse, liver microsomes): 14.6 µL/min/mg | CLint(liver) ([4]; mouse liver microsomes, 1 μM): 57.8 mL/min/kg | Remaining (NCF = 60 min) [4, 6]: 80.1% | Remaining (T = 60 min) ([4]; mouse liver microsomes, 1 μM, with NADPH, 60 min): 69.4% | Tmax ([5]; iv, 10 mg/kg): 5 min | clearance ([5]; iv, 10 mg/kg): 12.3 mL/min/kg | half-life ([5]; iv, 10 mg/kg): 52 ± 23.2 min | AUC(0-inf) ([5]; po, 50 mg/kg): 510 ± 99.3 ng·h/mL | AUC(0-t) ([5]; po, 50 mg/kg): 484 ± 119 ng·h/mL | Cmax ([5]; po, 50 mg/kg): 337 ± 158 ng/mL | Tmax ([5]; po, 50 mg/kg): 25 ± 8.64 min | half-life ([5]; po, 50 mg/kg): 266 ± 246 min | IC50 (HuH7): > 100 µM | IC50 (APN from porcine kidney): 0.5 ± 0.29 µM | APN inhibitory activity, fold more potent than bestatin (APN from porcine kidney; vs positive control bestatin): over 8 fold

C[C@]12CC[C@H]3[C@@H](CCC4=CC(=O)CC[C@@]43C)[C@@H]1CC[C@@H]2O [Testosterone, reference compound]
CLint(liver) ([4]; mouse liver microsomes, 1 μM): 998.5 mL/min/kg | Remaining (NCF = 60 min) [4, 6]: 91.0%

— PMC11808297 (RSC Advances, 2025)
